In test [1] the test system is MIA PaCa-2. The test can be described thus: Antiproliferative activity against human MIAPaCa2 cells assessed as cell viability at 50 uM after 48 hrs by MTT assay. The class given is functional. As to conditions: MIA PaCa-2, 48 h, read-out: Activity. A digest of the protocol:
(§1)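 Cells exposed to 50 µM compound (fresh medium) for 48 h at 37 °C, 5% CO2; untreated control. Viable cells counted by MTT colorimetric assay. Documented for MiaPaCa-2: DMEM + 10% FBS, 15,000 cells/well, overnight attachment before treatment.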
(Formazan colour is commonly taken as a measure of viable cells.)

The subject of the next test is Capan-2. Nature of the test: Antiproliferative activity against human Capan2 cells assessed as cell viability at 50 uM after 48 hrs by MTT assay. The class given is functional. As to conditions: Capan-2, 48 h, read-out: Activity. The method in brief:
as §1

The test system of a further test is PC-3. Nature of the test: Antiproliferative activity against human PC3 cells assessed as cell viability at 50 uM after 48 hrs by MTT assay. Type of test: functional. As to conditions: PC-3, 48 h, read-out: Activity. The method in brief: as §1
The subject of test [2] is MIA PaCa-2. The test can be described thus: Antiproliferative activity against human MIAPaCa2 cells assessed as cell viability after 48 hrs by MTT assay. The class given is functional, cell-based. A digest of the protocol:
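MiaPaCa-2 cells in DMEM + 10% FBS, plated at 15,000 cells/well and attached overnight. Medium then replaced with fresh medium holding compound over a dose range; 37 °C, 5% CO2, 48 h. Viable cells determined by MTT colorimetric assay relative to untreated control.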

The subject of test [3] is MIA PaCa-2. Nature of the test: Induction of apoptosis in human MIAPaCa2 cells assessed as increase in sub-G1/G0 cell fraction at 50 uM after 48 hrs using propidium iodide staining by FACS analysis. Type of test: functional, cell-based. A digest of the protocol: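 MiaPaCa-2 cells plated at 10^6 per dish, grown overnight, then given fresh medium with 50 µM compound for 48 h; untreated negative control. Cells trypsinized, PBS-washed, fixed overnight in cold 70% ethanol at 4 °C, RNase-treated, propidium iodide stained, and sub-G1/G0 fraction read by flow cytometry. Triplicate samples.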
(Flow cytometry measures light scatter and fluorescence of single cells or particles in a stream.)

The test system of test [4] is MIA PaCa-2. Nature of the test: Induction of apoptosis in human MIAPaCa2 cells assessed as increase in caspase 3/7 activation at 50 uM after 24 hrs by luminescence assay. Type of test: functional, cell-based. A digest of the protocol:
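MiaPaCa-2 cells plated at 15,000 cells/well and treated 24 h later with 50 µM compound for 24 h. Caspase-Glo 3/7 reagent added; DEVD-containing luminogenic substrate cleavage read as luminescence after 1 h at room temperature. Untreated cells as control.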

Active and inactive are the calls of the source. No cut-off for these calls is given here.

On to `COc1ccc(Nc2nc(C(N)=O)n([C@@H]3O[C@H](CO)[C@@H](O)[C@H]3O)n2)cc1`, for which the viability at 50 µM with MIA PaCa-2 [1] was found to be 126%; in the test with Capan-2, 126%; in the test with PC-3, 102%.
Turning to `COC(=O)c1nc(Nc2ccc(SC)cc2)nn1[C@@H]1O[C@H](COC(C)=O)[C@@H](OC(C)=O)[C@H]1OC(C)=O`, the viability at 50 µM amounted to 85.4% in the test with MIA PaCa-2 [1], 88.1% with Capan-2 and 106% with PC-3.
Taken in the same sequence, the figures for `COC(=O)c1nc(Nc2cccc(Cl)c2)nn1[C@@H]1O[C@H](COC(C)=O)[C@@H](OC(C)=O)[C@H]1OC(C)=O` were 72.4%, 65.8% and 69.8%.
With `COC(=O)c1nc(Nc2ccc(C)cc2)nn1[C@@H]1O[C@H](COC(C)=O)[C@@H](OC(C)=O)[C@H]1OC(C)=O`, the viability at 50 µM in the test on MIA PaCa-2 [1] was found to be 58.6%; in the test on Capan-2 it was 47.1%; with PC-3, 68.6%. The Activity entry in the test with MIA PaCa-2 [2] was “Dose-dependent effect”. Further, the result in the test with MIA PaCa-2 [3] and in the test on MIA PaCa-2 [4] was Active.
In the case of `NC(=O)c1nc(Nc2ccc(F)cc2)nn1[C@@H]1O[C@H](CO)[C@@H](O)[C@H]1O`, the figures for the viability at 50 µM in the test with MIA PaCa-2 [1], with Capan-2 and in the test on PC-3 were 68.1%, 62.9% and 67%, respectively.
For `COC(=O)c1nc(Nc2cccc(C)c2)nn1[C@@H]1O[C@H](COC(C)=O)[C@@H](OC(C)=O)[C@H]1OC(C)=O`, the viability at 50 µM in the test with MIA PaCa-2 [1] is 99.9%; with Capan-2, 84.9%; in the test with PC-3, 94.2%.
Take `COC(=O)c1nc(Nc2ccccc2)nn1[C@@H]1O[C@H](COC(C)=O)[C@@H](OC(C)=O)[C@H]1OC(C)=O`: the viability at 50 µM in the test on MIA PaCa-2 [1] turned out to be 138%; with Capan-2 it was 96.2%; in the test with PC-3 it was 91%.
Turning to `CCc1ccc(Nc2nc(C(=O)OC)n([C@@H]3O[C@H](COC(C)=O)[C@@H](OC(C)=O)[C@H]3OC(C)=O)n2)cc1`, the values for the viability at 50 µM in the test on MIA PaCa-2 [1], in the test on Capan-2 and with PC-3 were 99%, 90% and 96.1%, respectively.
As to `CC(=O)O[C@H]1C(=O)[C@@]2(C)[C@H]([C@H](OC(=O)c3ccccc3)[C@]3(O)C[C@H](OC(=O)[C@H](O)[C@@H](NC(=O)c4ccccc4)c4ccccc4)C(C)=C1C3(C)C)[C@]1(OC(C)=O)CO[C@@H]1C[C@@H]2O` [PACLITAXEL], the viability at 50 µM with PC-3 came out at 41.3%.
With `NC(=O)c1nc(Nc2ccccc2)nn1[C@@H]1O[C@H](CO)[C@@H](O)[C@H]1O`, the viability at 50 µM in the test with MIA PaCa-2 [1] is 68%; in the test with Capan-2, 46.6%; with PC-3, 73.9%.
The like results for `Cc1cccc(Nc2nc(C(N)=O)n([C@@H]3O[C@H](CO)[C@@H](O)[C@H]3O)n2)c1` were, in that order, 100%, 76.3% and 96.2%.
The like results for `COC(=O)c1nc(Nc2ccc(C(F)(F)F)cc2)nn1[C@@H]1O[C@H](COC(C)=O)[C@@H](OC(C)=O)[C@H]1OC(C)=O` were, in that order, 98.6%, 64.4% and 88.4%.
The like results for `NC(=O)c1nc(Nc2ccc(Cl)cc2)nn1[C@@H]1O[C@H](CO)[C@@H](O)[C@H]1O` were, in that order, 95.9%, 72.8% and 70.2%.
In the case of `COC(=O)c1nc(Nc2ccc(OC)cc2)nn1[C@@H]1O[C@H](COC(C)=O)[C@@H](OC(C)=O)[C@H]1OC(C)=O`, the viability at 50 µM in the test on MIA PaCa-2 [1] was 96.4%; with Capan-2, 72%; in the test on PC-3 it was 85.6%.
Turning to `CSc1ccc(Nc2nc(C(N)=O)n([C@@H]3O[C@H](CO)[C@@H](O)[C@H]3O)n2)cc1`, the values for the viability at 50 µM with MIA PaCa-2 [1], in the test on Capan-2 and with PC-3 were 98.6%, 71.1% and 92.1%, respectively.
As for `CCCc1ccc(Nc2nc(C(=O)OC)n([C@@H]3O[C@H](COC(C)=O)[C@@H](OC(C)=O)[C@H]3OC(C)=O)n2)cc1`, the viability at 50 µM in the test with MIA PaCa-2 [1] worked out at 103%; in the test with Capan-2 it was 95.9%; in the test with PC-3, 90.2%.
The like results for `CCCc1ccc(Nc2nc(C(N)=O)n([C@@H]3O[C@H](CO)[C@@H](O)[C@H]3O)n2)cc1` were, in that order, 103%, 71.5% and 90.3%.
The like results for `NC(=O)c1nc(Nc2ccc(C(F)(F)F)cc2)nn1[C@@H]1O[C@H](CO)[C@@H](O)[C@H]1O` were, in that order, 100%, 122% and 89.4%.
The like results for `NC(=O)c1nc(Nc2cccc(Cl)c2)nn1[C@@H]1O[C@H](CO)[C@@H](O)[C@H]1O` were, in that order, 88.7%, 66.2% and 77.4%.
With `Cc1ccc(Nc2nc(C(N)=O)n([C@@H]3O[C@H](CO)[C@@H](O)[C@H]3O)n2)cc1`, the viability at 50 µM came to 85.6% in the test with MIA PaCa-2 [1], 63.9% with Capan-2 and 108% in the test with PC-3.
As to `COC(=O)c1nc(Nc2ccc(Cl)cc2)nn1[C@@H]1O[C@H](COC(C)=O)[C@@H](OC(C)=O)[C@H]1OC(C)=O`, the figures for the viability at 50 µM in the test on MIA PaCa-2 [1], in the test on Capan-2 and with PC-3 were 43.8%, 59.6% and 60.2%, respectively. In addition, the Activity result in the test on MIA PaCa-2 [2] was “Dose-dependent effect”. Also, the result in the test on MIA PaCa-2 [3] and in the test with MIA PaCa-2 [4] was Active.
`Nc1ccn([C@@H]2O[C@H](CO)[C@@H](O)C2(F)F)c(=O)n1` [GEMCITABINE]: the viability at 50 µM came out at 70.4% in the test with MIA PaCa-2 [1] and 32.7% in the test on Capan-2.
`CCc1ccc(Nc2nc(C(N)=O)n([C@@H]3O[C@H](CO)[C@@H](O)[C@H]3O)n2)cc1`: the viability at 50 µM was 99.8% with MIA PaCa-2 [1], 66% with Capan-2 and 91.4% with PC-3.
Taken in the same sequence, the figures for `COC(=O)c1nc(Nc2ccc(F)cc2)nn1[C@@H]1O[C@H](COC(C)=O)[C@@H](OC(C)=O)[C@H]1OC(C)=O` were 80.2%, 79.8% and 84.7%.

Source of the values: ChEMBL document CHEMBL1156171, “N-aryltriazole ribonucleosides with potent antiproliferative activity against drug-resistant pancreatic cancer” (2010).
